Assay outcomes: PubChem, several laboratories
In the library only some 1.7% were active in any assay of this set; here they are far more common.
CAL PDZ FP-1: blocks peptide binding to human CAL PDZ domain; inhibition, % at 20 µM; AID 504414; Q9HD26; purified CAL PDZ, TMR-peptide fluorescence polarization, 1 h; 0.02% of 330,000 active;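 active means highest replicate inhibition of at least 40%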;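 further: plate controls were DMSO neutral control wells for no effect and unlabeled competitor peptide control wells for full effect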
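material = purified tagged CAL PDZ domain construct (CerCALP) | compound dosing = 20 µM, one dose | times = 1 h at RT | measured by = fluorescence polarization from S- and P-plane intensities, G-factor corrected | read-out = inhibition from polarization loss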
Keap1-Nrf2 PPI: disrupts human Keap1 binding to Nrf2 peptide. Q14145. Keap1 Kelch-Nrf2 peptide fluorescence polarization, 1536-well. inhibition, % at 9.4 µM. 0.15% of 340,000 active; in the data active means inhibition above about 12%;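 further: human Keap1 Kelch domain with fluorescein labeled Nrf2 9mer peptide probe; 0% = neutral control wells and 100% = peptide positive control; higher means more block of Keap1 binding to Nrf2 peptide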
LANA DNA inh: blocks KSHV LANA C-terminal domain binding to DNA | MBP-C-LANA/FAM-LBS DNA binding, fluorescence polarization | inhibition, % at 9 µM | 0.078% of 340,000 active;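 active means highest replicate inhibition at or above 60% at 9 µM, even if other replicates fall short; inactive means all replicates below 60% inhibition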;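 further: 0% = neutral control wells and 100% = 4 µM acridine orange control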
APOBEC3G inh: blocks human APOBEC3G single-stranded DNA deamination; AID 493012; inhibition, % at 20 µM; Q9HC16; recombinant A3G, ssDNA deamination FAM/TAMRA fluorescence; 0.28% of 330,000 active;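 active means inhibition of at least 40% at 20 µM, with no more than 30% in the related APOBEC3A deaminase screen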;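 further: plate controls were DMSO wells with A3G for no effect and wells lacking A3G enzyme for full effect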
Target sequence (Q9HC16 whole entry, looked up): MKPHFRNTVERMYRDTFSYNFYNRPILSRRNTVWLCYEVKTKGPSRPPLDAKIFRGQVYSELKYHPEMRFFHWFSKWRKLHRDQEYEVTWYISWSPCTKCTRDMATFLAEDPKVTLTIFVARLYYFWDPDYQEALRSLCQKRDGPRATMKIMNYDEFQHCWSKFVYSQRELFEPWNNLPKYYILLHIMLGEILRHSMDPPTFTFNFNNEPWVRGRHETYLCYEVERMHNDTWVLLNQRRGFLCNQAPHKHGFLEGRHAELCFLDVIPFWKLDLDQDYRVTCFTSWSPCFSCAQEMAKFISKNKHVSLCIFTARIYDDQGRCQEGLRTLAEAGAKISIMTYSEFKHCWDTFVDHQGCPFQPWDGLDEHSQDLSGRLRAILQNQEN
A3A deaminase: blocks human APOBEC3A ssDNA deamination; inhibition, % at 20 µM; P31941; recombinant A3A, FAM/TAMRA ssDNA deamination fluorescence; 0.41% of 330,000 active;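 active means at least 40% inhibition at 20 µM here, with at most 30% in a related deaminase screen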;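 further: plate controls were A3A with DMSO for no effect and wells lacking A3A enzyme for full effect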
Target sequence (P31941 whole entry, looked up): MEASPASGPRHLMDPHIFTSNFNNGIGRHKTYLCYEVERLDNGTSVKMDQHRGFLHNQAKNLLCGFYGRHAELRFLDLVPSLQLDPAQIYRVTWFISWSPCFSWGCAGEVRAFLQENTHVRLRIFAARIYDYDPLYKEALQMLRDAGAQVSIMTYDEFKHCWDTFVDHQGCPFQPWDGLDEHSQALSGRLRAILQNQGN
CAL PDZ FP-2: blocks peptide binding to the human CAL PDZ domain; Q9HD26; purified CAL PDZ, TMR-peptide fluorescence polarization, 1 h; inhibition, % at 24.9 µM; 0.92% of 300,000 active;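 active means mean inhibition of at least 30% with at least half of replicates also reaching 30%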;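 further: 0% = DMSO neutral control and 100% = excess unlabeled competitor peptide PRC23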
* hit, by the source's call; / = not tested or not shown.

SMILES	CAL PDZ FP-1	Keap1-Nrf2 PPI	LANA DNA inh	APOBEC3G inh	A3A deaminase	CAL PDZ FP-2
CC(C)c1ccc(C2OCCCO2)cc1	0.0	-5.3	-0.3	/	/	/
COc1cc(CCN2C(=O)c3cccc4cccc(c34)C2=O)c(S(=O)(=O)NCCCO)cc1OC	-4.6	-4.3	0.9	-4.8	-1.9	-3.4
NC(=O)c1ccc(SCC(=O)OCC(=O)NCc2cccs2)c([N+](=O)[O-])c1	-0.1	-0.3	0.6	-7.1	-4.4	-18.3
O=C(Nc1cccc(NC(=O)c2cccc(Cl)c2)c1)c1cccnc1	-3.2	1.3	0.0	-3.3	1.5	35.2*
CC(=O)OCC(=O)C1(O)CCC2C3CC(F)C4=CC(=O)CCC4(C)C3C(O)CC21C (centres undefined)	0.9	-1.8	0.2	/	/	85.6*
CN(CCC#N)CC(=O)Nc1ccc(NC(=O)CN(C)CCC#N)cc1	-3.2	-6.2	-0.3	-1.7	1.4	38.7*
Cc1ccc(S(=O)(=O)NCC2CCC(C(=O)NCCCN3CCOCC3)CC2)cc1 (centres undefined)	-4.4	-4.5	-0.5	-7.1	-0.2	38.9*
COc1ccc(C(=O)N2CCC(C(=O)c3ccc(F)cc3)CC2)cc1	-1.6	-1.3	-1.6	-1.8	-1.3	1.4
CCNC(=S)N(CCN(C)C)Cc1cc2cc3c(cc2[nH]c1=O)OCO3	/	-0.5	0.6	-5.0	-2.1	84.0*
COc1cccc(-n2c(=O)c3sccc3n(CC(=O)NCC3CCCO3)c2=O)c1 (centres undefined)	-2.8	-2.8	-0.8	0.9	2.5	38.5*
Cc1ccc(NC(=O)C2CC(=O)N(CCc3ccccc3)C2)cc1Cl (centres undefined)	-2.7	-3.2	-2.6	-3.9	-1.7	80.1*
Cc1c2ccccc2cc[n+]1CCCS(=O)(=O)[O-]	-2.3	-7.3	1.2	-2.2	1.1	-1.7
O=C(O)C1Nc2c(C(=O)N3CCOCC3)cccc2C2C=CCC12 (centres undefined)	0.2	-0.4	71.5*	76.9	95.2	11.4
CN1C2CCC1CC(NC(=O)c1cc(Cl)cc3[nH]cnc13)C2 (centres undefined)	-0.9	-4.0	1.4	-6.3	-1.6	-1.3
COc1ccc(-c2nc(SC(C)C(=O)Nc3ccc(NC(C)=O)cc3)n[nH]2)cc1 (centres undefined)	-1.3	0.8	0.3	-11.3	-3.8	/
Cc1ccc(S(=O)(=O)N2CCN(c3cccc(C)c3)CC2)cc1	0.1	-2.6	-0.5	-1.7	-5.8	/
COc1ccc2cc(C3(C)NC(=O)N(CC(=O)N4CCCCC4)C3=O)ccc2c1 (centres undefined)	-1.1	2.8	2.5	-6.4	-2.6	-2.4
Cc1ccc(NC(=O)CN2CCCC2c2cccn2C)c(Br)c1 (centres undefined)	-0.6	-7.3	0.8	-6.9	-3.4	38.7*
CN(C(=O)COC(=O)c1cc([N+](=O)[O-])ccc1Cl)c1ccccc1	-2.1	2.5	-1.7	-8.6	-1.7	-2.3
Cc1ccc(NS(=O)(=O)c2cc(C(=O)N(C)C3CCN(C)CC3)ccc2Cl)cc1Cl	0.1	1.1	2.6	-7.6	-0.7	-5.0
C=CCc1ccc(OCCn2nnc3ccccc32)c(OC)c1	-2.5	-4.9	-4.3	24.2	-3.4	94.9*
C=CCn1c(-c2ccco2)n[nH]c1=S	0.6	-4.9	-2.6	31.6	-17.8	-5.3
COc1cccc(-n2c(=O)c3ccccc3n(CC(=O)NCC3CCCO3)c2=O)c1 (centres undefined)	-0.1	0.5	-0.3	-8.3	-1.7	-9.0
O=Cc1c[nH]c2cccc(OCc3ccccc3)c12	-1.2	-0.8	0.9	-3.0	0.8	-5.2
CN(C)CCn1nnc2c(=O)oc3ccccc3c21	-2.9	0.8	0.5	-3.2	-1.5	-22.2
SMILES	CAL PDZ FP-1	Keap1-Nrf2 PPI	LANA DNA inh	APOBEC3G inh	A3A deaminase	CAL PDZ FP-2
CN1CCN(C(=O)/C(=C/c2ccccc2F)NC(=O)c2ccccc2)CC1	-0.8	-0.4	0.3	-8.5	-4.1	3.2
O=C(O)c1c(-c2ccc(Cl)cc2)cn2ccccc12	-1.8	-1.9	0.5	-7.7	-4.1	99.9*
COc1ccc2c(c1)c(=O)oc1cc(OCC(=O)N3CCCC(C)C3)ccc12 (centres undefined)	-2.2	0.0	-0.8	-4.6	8.1	/
CSc1ncccc1C(=O)Nc1ccc(F)c(F)c1F	-1.8	-2.1	2.7	-5.0	1.1	-0.4
O=[N+]([O-])c1cc(S(=O)(=O)N2CCOCC2)ccc1NS(=O)(=O)c1ccccc1	-0.2	1.0	-2.1	-2.2	1.7	45.8*
CC1(C)C(=S)N(Cc2ccccc2)c2ccccc21	-0.3	2.4	5.8	-6.5	-1.0	44.0*
Cc1ccc(NNC(=O)c2ccno2)cc1Cl	-1.2	-3.8	-0.1	7.5	-3.4	/
CSc1nnc(-c2ccc(S(=O)(=O)N3CCCC3)cc2)n1C	-2.5	-0.1	-1.1	-10.5	-4.1	-0.2
Cc1cccc(NC(=O)N2CCC(NC(=O)c3ccco3)CC2)c1	/	-5.4	0.8	0.4	1.6	0.9
COc1ccc(-c2csc(=NCCO)n2-c2ccccc2)cc1	-0.5	-1.6	0.3	/	/	62.2*
O=C(NCCOc1cccc(Cl)c1Cl)c1cc(-n2cnnc2)ccc1Cl	-1.9	3.6	-1.0	-6.3	-0.6	/
Cc1ccnc(NC(=O)c2sc3cc(Cl)ccc3c2Cl)c1	-1.3	-3.7	-1.5	-1.6	-8.0	80.6*
COCCN(C(=O)COC(=O)C1CC1)c1c(N)n(Cc2ccccc2)c(=O)[nH]c1=O	-2.7	-4.8	0.7	-10.2	4.5	-3.1
N#Cc1c(N)sc(=S)c2c1CCN(Cc1ccccc1)C2	/	/	/	53.0*	-2.3	/
CCOC(=O)N1CCC(=C(C#N)C(=O)Nc2cc(OC)ccc2OC)CC1	-0.1	3.2	-1.0	-4.8	4.7	30.8*
NC(=O)CC1C(=O)N(c2ccc(Cl)cc2)C(=S)N1NC(=O)c1cccc(F)c1 (centres undefined)	/	1.0	0.2	0.8	-4.0	62.3*
O=S(=O)(c1ccccc1)N1N=C(c2ccccc2)CC1c1ccccc1 (centres undefined)	-0.8	-0.4	-1.0	-1.3	1.1	44.9*
Cn1c(SCC(N)=O)nnc1-c1ccc(S(=O)(=O)N2CCCC2)cc1	0.0	-1.8	0.0	-11.2	-2.5	41.8*
Cc1nccn1-c1ccc(C=O)cc1	-0.2	0.8	-0.7	0.9	-3.3	120.5*
CCOC(=O)c1[nH]ncc1[C@@H]1C[C@H]2CN(Cc3cccc(Cl)c3)C(=O)[C@]23CCCN13	-0.5	-2.6	-0.6	-3.7	3.0	45.6*
Cc1nc(SCC(=O)N2CCN(c3ccccc3)CC2)c2oc3ccccc3c2n1	-1.5	-1.4	0.9	-2.8	-1.2	64.2*
COc1ccc(C(CNC(=O)c2ccc(-c3nc4ccccc4s3)o2)N2CCCC2)cc1 (centres undefined)	-4.3	-6.5	4.5	-6.4	-2.3	-3.1
COc1cccc(NC(=O)CSc2nc3ccsc3c(=O)n2-c2ccc(C(=O)O)cc2)c1	-0.6	-0.9	-0.5	-5.4	-0.3	43.5*
CCCN(CC(=O)Nc1ccccc1C)C(=O)c1sc2ccccc2c1Cl	-0.1	-0.8	1.4	-3.2	1.4	60.7*
